The results in this text go back to ChEMBL document CHEMBL1134528, “Heterocycle-containing retinoids. Discovery of a novel isoxazole arotinoid possessing potent apoptotic activity in multidrug and drug-induced apoptosis-resistant cells” (J Med Chem, 2001).

SMILES strings stand for the structures.

Experiment [1] concerns HL-60. Nature of the experiment: Effect on monocyte associated antigen CD14 expression in differentiating HL-60 cells. It counts as functional, Homo sapiens. The method, boiled down: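 HL60 cells (2 × 10^5) exposed to each retinoid for 6 days; differentiation scored by May Grunwald-Giemsa-stained cytospin morphology and two-colour direct immunofluorescence flow cytometry with FITC anti-human CD14 and PE anti-human CD11c mouse monoclonals, isotype antibodies as negative controls; value is % antigen-positive cells. Growth in RPMI 1640, 10% FCS, 37 °C, 5% CO2.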

For experiment [2], the system named is HL-60. Description: In vitro inhibition of HL60 cell proliferation. It counts as functional, cell-based. The following applies: Homo sapiens.
The test system of experiment [3] is SW 962. Description: Potency against beta RARE transactivation in SW962 cells. It counts as functional, Homo sapiens. An outline of the steps:
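Stably transfected SW962 RARE-tk-CAT reporter line treated 24 h with 10^-9 to 10^-5 M compound in DMSO, DMSO vehicle control; CAT protein by ELISA normalised to extract protein, triplicate treatments averaged to give fold RARE induction; EC50, the concentration for half-maximal activation, read from dose–response curves.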

The test system of experiment [4] is SW 962. Description: (§1) Percentage efficacy for Beta RARE transactivation in SW962 cells. It counts as functional, Homo sapiens. Details: concentration or dose not given beside the values. An outline of the steps:
(§2)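 SW962 vulvar carcinoma cells (L15 medium, 10% FBS with <8 nM vitamin A) stably carrying RARE-tk-CAT reporter with endogenous receptors, treated 24 h in DMSO; CAT measured by ELISA, normalised to protein, triplicates; fold induction vs DMSO control. Efficacy = fold induction at highest concentration (10 µM) divided by that of 10 µM 9-cis-RA, ×100.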

The subject of experiment [5] is HL-60. Description: In vitro apoptotic activity in HL60 cells. The following applies: Homo sapiens. It counts as functional, cell-based. An outline of the steps: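 HL60 cells (2 × 10^5 per well, RPMI 1640 + 10% FCS) given increasing drug concentrations for 48 h; apoptosis scored morphologically under fluorescence microscopy after acridine orange/ethidium bromide labelling (chromatin condensation, apoptotic bodies), also by propidium iodide hypotonic-citrate flow cytometry as pre-G0G1 events; AC50 = concentration giving apoptosis in 50% of cells.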

For experiment [6], the system named is SW 962. The description is as §1. Format: functional, Homo sapiens. The method, boiled down: as §2
The subject of experiment [7] is K562. Description: Apoptotic activity in retinoic acid resistant K562 cells. The following applies: Homo sapiens. It counts as functional, cell-based. The method, boiled down:
(§3)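 Cells were exposed to increasing drug concentrations for 48 h. Apoptosis was scored by fluorescence microscopy after acridine orange/ethidium bromide staining, with chromatin condensation and apoptotic bodies marking apoptotic cells and uniform ethidium staining marking necrosis. AC50 is the concentration inducing apoptosis in 50% of cells.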

The subject of experiment [8] is HL-60. Nature of the experiment: Inhibition of retinoic acid resistant HL60R cell proliferation. Format: functional, cell-based. The following applies: Homo sapiens. The method, boiled down:
(§4)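 Cells at 2 × 10^5 per well in 1 mL complete medium were exposed to increasing concentrations of each drug for 48 h. Viable cells were counted on a hemocytometer with trypan blue exclusion and expressed as percent of control proliferation. IC50 is the concentration giving 50% growth inhibition.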

Experiment [9] deals with K562. Description: Inhibition of retinoic acid resistant K562 cell proliferation. It counts as functional, cell-based. The following applies: Homo sapiens. The method, boiled down: as §4
For experiment [10], the system named is HuT78. Description: Inhibition of retinoic acid resistant HUT78 cell proliferation. Format: functional, cell-based. The following applies: Homo sapiens. An outline of the steps: as §4
The subject of experiment [11] is HL-60. Nature of the experiment: Apoptotic activity in retinoic acid resistant HL60R cells. Format: functional, cell-based. The following applies: Homo sapiens. An outline of the steps:
as §3

In experiment [12] the test system is HuT78. Nature of the experiment: Apoptotic activity in retinoic acid resistant HUT78 cell lines. The following applies: Homo sapiens. Format: functional, cell-based. The method, boiled down:
as §3

The term IC50 denotes the point on the concentration scale where inhibition reaches its midpoint. As a reminder, the AC50 is the midpoint of the concentration-response curve, whichever way the signal moves. For `CC1(C)CCC(C)(C)c2cc(C3CC(c4ccc(C(=O)O)cc4)=NO3)ccc21` (configuration not stated), the Activity in the experiment on HL-60 [1] stood at 32.5%. This compound also displayed an IC50 in the experiment with HL-60 [2] of 75 µM. Further, the Potency with SW 962 [3] was 0.961 µM. This compound yielded an Efficacy with SW 962 [4] of 26.3%. In the experiment on HL-60 [5], the concentration at half-maximal activity (AC50) is more than 100 µM.

For `CC1=C(/C=C/C(C)=C/C=C/C(C)=C/C(=O)O)C(C)(C)CCC1` [TRETINOIN], the Activity in the experiment on HL-60 [1] is recorded as 0%. In the experiment with HL-60 [2], this compound showed an IC50 of 18 µM. The compound also yielded an AC50 with HL-60 [5] of more than 100 µM.

`CC1(C)CCC(C)(C)c2cc(C3=NOC(c4ccc(C(=O)O)cc4)C3)ccc21` (configuration not stated) showed an Activity in the experiment on HL-60 [1] of 42.8%. Further, in the experiment with HL-60 [2], the IC50 stood at 68 µM. For the same compound, the Potency in the experiment with SW 962 [3] turned out to be 2.86 µM. The same compound yielded an Efficacy in the experiment with SW 962 [4] of 46.5%. This compound also had an AC50 in the experiment with HL-60 [5] of more than 100 µM.

`CC1(C)CCC(C)(C)c2cc(COc3ccc(C(=O)O)cc3)ccc21`: in the experiment with HL-60 [2], the IC50 was more than 100 µM. In the experiment on HL-60 [5], this compound yielded an AC50 of more than 100 µM.

In turn, `CC1(C)CCC(C)(C)c2cc(CNc3ccc(C(=O)O)cc3)ccc21` displayed an IC50 in the experiment on HL-60 [2] of 40 µM. This compound also came in with a Potency with SW 962 [3] of 0.671 µM. This compound yielded an Efficacy in the experiment on SW 962 [4] of 64.5%. The same compound gave an AC50 with HL-60 [5] of 70 µM.

Consider `CC1(C)CCC(C)(C)c2cc(CNc3cccc(C(=O)O)c3)ccc21`, for which inhibition in the experiment with HL-60 [2] was half-maximal at 60 µM (IC50). The compound further showed an AC50 with HL-60 [5] of 99 µM.

As for `CC1(C)CCC(C)(C)c2cc(-c3cc(-c4ccc(C(=O)O)cc4)on3)ccc21`, the Activity in the experiment on HL-60 [1] came out at 38.6%. In the experiment on HL-60 [2], this compound gave an IC50 of 80 µM. The compound also displayed a Potency with SW 962 [3] of 0.129 µM. This compound also yielded an Efficacy with SW 962 [4] of 48%. The AC50 in the experiment on HL-60 [5] is more than 100 µM.

Compound `CC1(C)CCC(C)(C)c2cc(CNc3ccccc3C(=O)O)ccc21` registered an IC50 in the experiment with HL-60 [2] of 49 µM. Besides, the concentration at half-maximal activity (AC50) in the experiment on HL-60 [5] is 88 µM.

Regarding `CC1=C(/C=C/C(C)=C\C=C\C(C)=C\C(=O)O)C(C)(C)CCC1` [ALITRETINOIN], in the experiment on SW 962 [3], the Potency was determined as 0.0169 µM. The compound also came in with an Efficacy in the experiment with SW 962 [6] of 100%.

As for `CC1(C)CCC(C)(C)c2cc(-c3cc(-c4ccc(C(=O)O)cc4)no3)ccc21`, the IC50 turned out to be 1 µM in the experiment with HL-60 [2], 1.4 µM in the experiment on HL-60 [8], 2.3 µM in the experiment on K562 [9] and 0.8 µM with HuT78 [10]. In addition, the AC50 worked out at 4.8 µM in the experiment on K562 [7], 4.2 µM in the experiment with HL-60 [11], 1.5 µM in the experiment with HuT78 [12] and 5 µM with HL-60 [5]. The compound also returned a Potency in the experiment with SW 962 [3] of 10 µM. Moreover, the Efficacy in the experiment on SW 962 [4] is reported as 97.6%.

For `CN(Cc1ccc2c(c1)C(C)(C)CCC2(C)C)c1ccc(C(=O)O)cc1`, inhibition with HL-60 [2] was half-maximal at 58 µM (IC50). In the experiment with HL-60 [5], this compound displayed a half-maximal activity concentration (AC50) of 95 µM.
